# Yeast lifespan up: compounds extending yeast replicative lifespan, primary screen, S. cerevisiae, OD615. S. cerevisiae growth with nicotinamide; deaD strain in restrictive glucose medium. inhibition of the nicotinamide effect, % at 10 µM. 130,000 compounds, 0.68% hits;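 active = inhibition above a set limit, placed 3 SD over the median of all compounds, cut at about 26% in these data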
#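 Assay system: engineered S. cerevisiae DeaD replicative-lifespan strain, galactose-grown log-phase cells; Buffer or medium: CSMM-D glucose medium, restrictive; Probe or stimulus: nicotinamide 1.5 mM; Compound: single dose 10 µM compound, 0.25% DMSO; Schedule: 4 h preincubation then 48 h treatment at 30 °C; Technique: OD615 measurement.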
# Yeast growth inh: growth inhibitors of yeast BB579 in restrictive medium, primary screen, yeast lifespan-shortening project, S. cerevisiae; OD615, 48 h; inhibition, % at 10 µM; 140,000 compounds, 0.51% hits;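 active = inhibition above a set limit, 3 SD over the mean compound inhibition, cut at about 44% in these data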
#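 test system = yeast BB579 (DeaD) | buffer or medium = restrictive CSMM-D medium | doses = single compound dose of 10 µM, 0.25% DMSO final | times = 4 h preincubation and 48 h exposure at 30 °C | technique = culture absorbance at 615 nm | benchmarks = amphotericin B 10 µg/mL, positive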
# PostGolgi yeast: phenotypic screen on post-Golgi transport, primary screen | AID 739, 2007 | inhibition, % at 10 µM | post-Golgi transport phenotypic cell assay | 98,000 compounds, 0.9% hits;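 also: yeast cells grown in 1536-well plates; yeast grown about 18 h at 30C before absorbance read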
# PostGolgi ctrl: growth inhibition of yeast control strain, primary screen, counter-screen for post-Golgi transport modulator project; efflux-deficient yeast background strain, growth absorbance A615, 16 h; inhibition, % at 10 µM; 98,000 compounds, 5% hits
# Numbers stand for hits; 0 = inactive; - = not tested or not shown. Many of the other results were omitted from the sample, so hits are more common in it than they were. Rule as the data show it, unless noted: active = inhibition above about 30%; inactive = the rest.
SMILES,Yeast lifespan up,Yeast growth inh,PostGolgi yeast,PostGolgi ctrl
S=C(Nc1ccccc1)Nc1nc2ccccc2n1CCOc1ccccc1,0,0,0,32
O=C(CN(C1CCCCC1)S(=O)(=O)c1ccc(F)cc1)NCc1ccncc1,0,0,0,0
COc1cccc(-c2nc(NCC3CCCO3)c3ccccc3n2)c1O (configuration not stated),0,0,0,43
O=C1Nc2ccccc2CCC1Sc1nnc(-c2ccc(Cl)cc2)s1 (configuration not stated),-,0,-,-
C=CCOc1c(CNc2nccs2)cccc1OCC,0,0,32.5,0
O=C1c2ccccc2C(=O)N1CCCCN(C(=O)c1cc2ccccc2oc1=O)c1ccc(F)cc1F,0,0,-,-
O=C(/C=C/c1ccccc1)N1CCN(CCN2C(=O)c3cccc4cccc(c34)C2=O)CC1,0,0,-,-
Cc1c(C(=O)Nc2ccc(Cl)cn2)oc2ccccc12,0,0,0,30.5
Cc1ccc(-n2c(O)c(C=Nc3ccc4c(c3)OCO4)c3ccccc3c2=O)cc1C,0,0,0,0
CCN(C(=O)c1cnc(N2CCN(c3ncccn3)CC2)c2ccccc12)c1cccc(Cl)c1,0,0,0,0
C/C(=N\NC(=O)C1(C)CC1(Br)Br)c1ccc(NC(=O)c2ccc(C)o2)cc1 (configuration not stated),0,0,-,-
CCOC(=O)c1c(C)n(C)c2c(C)cc(O)c(OC(=O)CC)c12,0,0,0,0
COc1ccc(Nc2nc(N3CCCCC3)c3ccccc3n2)cc1,0,0,59,86
Cc1ccccc1C(=O)O/N=C/c1c(N2CCOCC2)n(C)c2ccccc12,0,79,54,40
O=C(O)Cc1cc(I)c(Oc2ccc(O)c(I)c2)c(I)c1,31,66,-,-
Cc1ccc(/C=C2\SC(=S)N(C(Cc3ccccc3)C(=O)O)C2=O)cc1 (configuration not stated),0,0,-,-
COC(=O)c1ccccc1NC(=O)c1ccco1,0,0,0,0
O=C(c1ccccc1)N1CCN(c2ncnc3sc4c(c23)CCC4)CC1,0,0,0,0
CCc1ccc(S(=O)(=O)NCc2csc(-c3ccccc3)n2)s1,0,0,0,36
COc1ccc(CNC(=O)c2ccc(NS(=O)(=O)c3c(C)noc3C)cc2)cc1,0,0,0,31
Brc1ccccc1-c1nnc2sc(Cc3ccccc3)nn12,0,0,0,0
CC(C)(C)n1nc(-c2ccc(F)cc2)c2c(N)ncnc21,0,88,0,57
Fc1ccc(Sc2cc(Cl)c(-c3ccccc3)nn2)cc1,0,0,0,39
CC1(CC(=O)N/N=C/c2ccc(-c3cccc(C(F)(F)F)c3)o2)OCCO1,0,0,-,-
Cc1ccc(-c2[nH]nc(N)c2N=Nc2cccc(Cl)c2C)cc1,0,0,0,44.5
SMILES,Yeast lifespan up,Yeast growth inh,PostGolgi yeast,PostGolgi ctrl
O=C(c1c(O)c2ccccc2oc1=O)C1CCCCC1,29,0,0,0
O=C(CCc1ccccc1)NNC(=S)NC(=O)c1ccccc1,0,69,0,32
CCOC(=O)CSC1=NC(=O)/C(=C/c2ccc(OC)cc2)S1,57,0,-,-
Cc1ccc(C(=O)NC(=S)NNC(=O)c2ccccc2[N+](=O)[O-])cc1,-,0,-,-
O=C(NC1CCCCCC1)c1cccnc1Sc1ccccc1,0,0,-,-
Cc1ccc(S(=O)(=O)NCCN=C(CN2CCCC2)NS(=O)(=O)c2ccc(C)cc2)cc1,0,0,0,32
COc1ccc(C2C(C(=O)NCc3cccnc3)c3ccccc3C(=O)N2C)cc1OC (configuration not stated),0,0,0,0
N#Cc1c(N)nc(SCc2ccccc2)c(C#N)c1-c1ccco1,0,0,0,37
Cc1ccc(-c2cc(C(F)F)nc(NCc3cccnc3)n2)cc1,0,0,0,43.8
Cc1occc1C(=O)NNC(=S)Nc1ccccc1,0,0,0,0
c1ccc(OCCCCn2cnc3ccccc32)cc1,0,0,0,0
CC(C)(C)S(=O)(=O)c1cnc2c(-c3ccc(F)cc3)cnn2c1N,0,0,0,0
COc1cccc(-c2nc(Oc3cccc(C)c3C)c3ccccc3n2)c1O,0,0,-,-
N=c1c2c(-c3ccccc3)c(-c3ccccc3)n(Cc3ccco3)c2ncn1Cc1ccco1,0,0,90.8,48.5
CCCOc1ccc(C(O)C(CN2CCOCC2)c2ccccc2)cc1 (configuration not stated),0,0,0,0
CCOC(=O)C1CCN(Cc2cnc(Oc3ccc(Cl)cc3C)s2)CC1,0,0,49,0
COC(=O)c1c(C)nc(C)c2c(=O)oc3ccccc3c12,0,0,0,42
CCC(C)(C)NCC(=O)Nc1ccc(OC(F)(F)F)cc1,0,0,0,0
O=C(CCc1ccccc1)Nc1ccc(Cl)cn1,0,0,0,0
COc1cc(CN(C(=O)c2ccco2)c2ccc(C)cc2)ccc1O,0,0,0,0
O=C(CSc1ncn[nH]1)Nc1c(Br)cc([N+](=O)[O-])cc1Br,0,0,-,-
Cc1ccc(C)c2c3c([nH]c12)-c1nonc1CC3,0,0,0,0
Cc1ccc(-c2[nH]nc(N)c2N=Nc2ccccc2C)cc1,0,51.6,53.6,62.9
CCCCCn1c(Sc2nc3ccccc3s2)nc2c1c(=O)[nH]c(=O)n2C,0,0,0,34.7
Cc1cc2ncn(/N=C/c3cc(Br)ccc3O)c2cc1C,0,0,0,35
SMILES,Yeast lifespan up,Yeast growth inh,PostGolgi yeast,PostGolgi ctrl
CCOC(=O)/C(=C\c1ccc(OC(F)F)cc1)C1=Nn2c(nnc2-c2ccc(Cl)cc2)SC1,0,0,-,-
Cc1csc(Sc2nc3c(c(=O)[nH]c(=O)n3C)n2CCCc2ccccc2)n1,0,0,0,45.5
COC(=O)CN1C(c2ccccc2)=Nc2ccc(Cl)cc2C1c1ccccc1 (configuration not stated),0,0,0,30
Cc1cccc(OCCC(=O)Nc2ccc(F)c(Cl)c2)c1,0,0,-,-
Cc1noc(C)c1COC(=O)CCN1c2ccccc2Sc2ccccc21,0,0,0,0
CCOc1cc(S(=O)(=O)N2CCN(c3ccc(F)cc3)CC2)c(OCC)cc1-n1cnnn1,0,0,0,82
Cc1nn(C(C)C(=O)N2CCc3ccccc32)c(C)c1[N+](=O)[O-] (configuration not stated),0,0,0,0
Cc1[nH]c(=O)[nH]c(=O)c1S(=O)(=O)NCC12CC3CC(CC(C3)C1)C2,0,0,0,43
CCc1cc2c(cc(C(=O)O)n2C)s1,0,58,0,0
CCN(CCCNC(=O)CC(C(=O)N1CCc2ccccc21)n1ccnc1)c1ccccc1 (configuration not stated),0,0,0,0
O=C(CSc1nnc(CNc2cccc(Cl)c2)o1)OC1CCCCC1,0,0,0,31
Cc1ccc(-n2nnnc2SCC(=O)N2CC(=O)Nc3ccccc32)cc1,0,0,0,0
N[C@@H](Cc1ccc(O)c(I)c1)C(=O)O,0,0,-,-

# Compound activity from PubChem BioAssay.
